Measured values as given in ChEMBL document CHEMBL1152312, “Neopyrrolomycins with broad spectrum antibacterial activity” (2009).
Values after ≈ are worked out from the molar mass of the structure shown. Active and inactive are the calls of the source. The rule behind the calls is not given here.

How the values were obtained:
Pseudomonas aeruginosa [1] = test: Antibacterial activity against Pseudomonas aeruginosa 1473 by microdilution method; format: functional
How it was run: (§1)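 MIC values from CLSI broth microdilution. Strains came from the ATCC collection and from clinical isolates.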

Staphylococcus aureus [2] = test: Antibacterial activity against methicillin-resistant Staphylococcus aureus 1137 by microdilution method; format: functional; how it was run: as §1
Staphylococcus aureus [3] = test: Antibacterial activity against methicillin-resistant Staphylococcus aureus 2170 by microdilution method; format: functional; how it was run: as §1
Staphylococcus aureus [4] = test: Antibacterial activity against vancomycin-intermediate Staphylococcus aureus 2012 by microdilution method; format: functional; how it was run: as §1
Staphylococcus aureus [5] = test: Antibacterial activity against vancomycin-intermediate Staphylococcus aureus 2018 by microdilution method; format: functional; how it was run: as §1
Staphylococcus aureus [6] = test: Antibacterial activity against Linezolid, methicillin-resistant Staphylococcus aureus 1725 by microdilution method; format: functional; how it was run: as §1
Staphylococcus aureus [7] = test: Antibacterial activity against Linezolid, methicillin-resistant Staphylococcus aureus 1651 by microdilution method; format: functional; how it was run: as §1
Staphylococcus aureus [8] = test: Antibacterial activity against community-acquired Staphylococcus aureus 2144 by microdilution method; format: functional; how it was run: as §1
[9] = tested on: Staphylococcus epidermidis; test: Antibacterial activity against methicillin-sensitive Staphylococcus epidermidis 1597 by microdilution method; format: functional; how it was run: as §1
[10] = tested on: Staphylococcus epidermidis; test: Antibacterial activity against methicillin-resistant Staphylococcus epidermidis 1452 by microdilution method; format: functional; how it was run: as §1
[11] = tested on: Staphylococcus epidermidis; test: Antibacterial activity against Staphylococcus epidermidis 495 by microdilution method; format: functional; how it was run: as §1
Enterococcus faecalis = test: Antibacterial activity against vancomycin-resistant Enterococcus faecalis 846 by microdilution method; format: functional; how it was run: as §1
Enterococcus faecium [12] = test: Antibacterial activity against vancomycin-sensitive Enterococcus faecium 843 by microdilution method; format: functional; how it was run: as §1
Enterococcus faecium [13] = test: Antibacterial activity against vancomycin-resistant Enterococcus faecium 1254 by microdilution method; format: functional; how it was run: as §1
Streptococcus pneumoniae [14] = test: Antibacterial activity against penicillin-susceptible Streptococcus pneumoniae 866 by microdilution method; format: functional; how it was run: as §1
Streptococcus pneumoniae [15] = test: Antibacterial activity against penicillin-resistant Streptococcus pneumoniae 940 by microdilution method; format: functional; how it was run: as §1
Streptococcus pneumoniae [16] = test: Antibacterial activity against penicillin-resistant Streptococcus pneumoniae 748 by microdilution method; format: functional; how it was run: as §1
Streptococcus pneumoniae [17] = test: Antibacterial activity against quinolone-resistant Streptococcus pneumoniae 376 by microdilution method; format: functional; how it was run: as §1
Streptococcus pneumoniae [18] = test: Antibacterial activity against quinolone-resistant Streptococcus pneumoniae 379 by microdilution method; format: functional; how it was run: as §1
Streptococcus pneumoniae [19] = test: Antibacterial activity against multidrug-resistant Streptococcus pneumoniae 933 by microdilution method; format: functional; how it was run: as §1
Streptococcus pneumoniae [20] = test: Antibacterial activity against Streptococcus pneumoniae 1195 ATCC 49619 by microdilution method; format: functional; how it was run: as §1
Streptococcus pyogenes = test: Antibacterial activity against Streptococcus pyogenes 723 by microdilution method; format: functional; how it was run: as §1
Streptococcus agalactiae = test: Antibacterial activity against Streptococcus agalactiae 2033 by microdilution method; format: functional; how it was run: as §1
Moraxella catarrhalis = test: Antibacterial activity against Moraxella catarrhalis 557 by microdilution method; format: functional; how it was run: as §1
Haemophilus influenzae [21] = test: Antibacterial activity against ampicillin-resistant Haemophilus influenzae 1742 by microdilution method; format: functional; how it was run: as §1
Haemophilus influenzae [22] = test: Antibacterial activity against Haemophilus influenzae 1224 ATCC 49247 by microdilution method; format: functional; how it was run: as §1
[23] = tested on: Haemophilus parainfluenzae; test: Antibacterial activity against Haemophilus parainfluenzae 2319 ATCC 7901 by microdilution method; format: functional; how it was run: as §1
Escherichia coli [24] = test: Antibacterial activity against Escherichia coli 102 ATCC 25922 by microdilution method; format: functional; how it was run: as §1
Escherichia coli [25] = test: Antibacterial activity against extended spectrum beta-lactamase-producing Escherichia coli 2269 by microdilution method; format: functional; how it was run: as §1
Klebsiella pneumoniae [26] = test: Antibacterial activity against Klebsiella pneumoniae 2239 by microdilution method; format: functional; how it was run: as §1
Klebsiella pneumoniae [27] = test: Antibacterial activity against ampicillin beta-lactamase, multidrug-resistant Klebsiella pneumoniae 2262 by microdilution method; format: functional; how it was run: as §1
Serratia marcescens = test: Antibacterial activity against Serratia marcescens 1635 by microdilution method; format: functional; how it was run: as §1
Escherichia coli [28] = test: Antibacterial activity against Escherichia coli 25922 by microdilution method; format: functional
How it was run: (§2)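 MIC determined by CLSI broth microdilution; organisms were ATCC strains and clinical isolates.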

Escherichia coli [29] = test: Antibacterial activity against Escherichia coli 1411 by microdilution method; format: functional; how it was run: as §2
Klebsiella pneumoniae [30] = test: Antibacterial activity against Klebsiella pneumoniae 4352 by microdilution method; format: functional; how it was run: as §2
Staphylococcus aureus [31] = test: Antibacterial activity against methicillin-resistant Staphylococcus aureus 43300 by microdilution method; format: functional; how it was run: as §1
Staphylococcus aureus [32] = test: Antibacterial activity against methicillin-sensitive Staphylococcus aureus 6538 by microdilution method; format: functional; how it was run: as §1
Staphylococcus aureus [33] = test: Antibacterial activity against methicillin-sensitive Staphylococcus aureus 29213 by microdilution method; format: functional; how it was run: as §1
Pseudomonas aeruginosa [34] = test: Antibacterial activity against Pseudomonas aeruginosa 27853 by microdilution method; format: functional; how it was run: as §2
Streptococcus pneumoniae [35] = test: Antibacterial activity against Streptococcus pneumoniae 49619 by microdilution method; format: functional; how it was run: as §2
Enterococcus faecium [36] = test: Antibacterial activity against vancomycin-resistant Enterococcus faecium 700221 by microdilution method; format: functional; how it was run: as §1
Staphylococcus aureus [37] = test: Antibacterial activity against methicillin-sensitive Staphylococcus aureus 100 ATCC 29213 by microdilution method; format: functional; how it was run: as §1
HepG2 = test: Cytotoxicity against human HepG2 cells assessed as effect on cell viability at 8 ug/mL after 48 hrs by celltiter glow assay; format: functional, cell-based
How it was run: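 HepG2 cells were kept in MEM with 10% heat-inactivated FBS, 0.10 mM nonessential amino acids and 1 mM sodium pyruvate at 37 °C and 5% CO2. Cells were seeded at 1.25 × 10^5 cells/mL 24 h before dosing. Compounds were dissolved in DMSO and tested at 0.6–128 µg/mL with 1% DMSO final for 48 h. Viability was read by CellTiter-Glo luminescence as a percentage of the DMSO control.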

NHDF = test: Cytotoxicity against NHDF cells after 48 hrs by celltiter glow assay; format: functional; details: Homo sapiens
How it was run: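 Fibroblasts kept at 37 °C, 5% CO2 in FGM-2 medium, passage ≤16. Seeded at 1.25 × 10^5 cells/mL 24 h before dosing. Compounds dissolved in DMSO, tested 0.6–128 µg/mL at 1% final DMSO for 48 h. Viability by CellTiter-Glo luminescence, expressed as percent of DMSO control.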

SMILES: O=C(O)c1cn(C2CC2)c2cc(N3CCNCC3)c(F)cc2c1=O [CIPROFLOXACIN]
- MIC90 (Pseudomonas aeruginosa [1]): 1 µg/mL (≈ 3.02 µM)
- MIC90 (Staphylococcus aureus [2]): > 2 µg/mL
- MIC90 (Staphylococcus aureus [3]): > 2 µg/mL
- MIC90 (Staphylococcus aureus [4]): > 2 µg/mL
- MIC90 (Staphylococcus aureus [5]): > 2 µg/mL
- MIC90 (Staphylococcus aureus [6]): > 2 µg/mL
- MIC90 (Staphylococcus aureus [7]): > 2 µg/mL
- MIC90 (Staphylococcus aureus [8]): > 2 µg/mL
- MIC90 [9]: 0.25 µg/mL (≈ 0.754 µM)
- MIC90 [10]: > 2 µg/mL
- MIC90 [11]: 0.5 µg/mL (≈ 1.51 µM)
- MIC90 (Enterococcus faecalis): > 2 µg/mL
- MIC90 (Enterococcus faecium [12]): > 2 µg/mL
- MIC90 (Enterococcus faecium [13]): > 2 µg/mL
- MIC90 (Streptococcus pneumoniae [14]): > 2 µg/mL
- MIC90 (Streptococcus pneumoniae [15]): > 2 µg/mL
- MIC90 (Streptococcus pneumoniae [16]): 1 µg/mL (≈ 3.02 µM)
- MIC90 (Streptococcus pneumoniae [17]): > 2 µg/mL
- MIC90 (Streptococcus pneumoniae [18]): > 2 µg/mL
- MIC90 (Streptococcus pneumoniae [19]): 2 µg/mL (≈ 6.04 µM)
- MIC90 (Streptococcus pneumoniae [20]): 1 µg/mL (≈ 3.02 µM)
- MIC90 (Streptococcus pyogenes): 0.5 µg/mL (≈ 1.51 µM)
- MIC90 (Streptococcus agalactiae): 1 µg/mL (≈ 3.02 µM)
- MIC90 (Moraxella catarrhalis): 0.03 µg/mL (≈ 0.0905 µM)
- MIC90 (Haemophilus influenzae [21]): 0.008 µg/mL (≈ 0.0241 µM)
- MIC90 (Haemophilus influenzae [22]): 0.15 µg/mL (≈ 0.453 µM)
- MIC90 [23]: 0.15 µg/mL (≈ 0.453 µM)
- MIC90 (Escherichia coli [24]): 0.008 µg/mL (≈ 0.0241 µM)
- MIC90 (Escherichia coli [25]): > 2 µg/mL
- MIC90 (Klebsiella pneumoniae [26]): 0.03 µg/mL (≈ 0.0905 µM)
- MIC90 (Klebsiella pneumoniae [27]): > 2 µg/mL
- MIC90 (Serratia marcescens): 0.06 µg/mL (≈ 0.181 µM)

SMILES: Oc1cc(Cl)c(Cl)c(Cl)c1-n1cc(Cl)c(Cl)c1Cl [NEOPYRROLOMYCIN B]
- MIC90 (Pseudomonas aeruginosa [1]): 16 µg/mL (≈ 43.7 µM)
- MIC90 (Escherichia coli [28]): 16 µg/mL (≈ 43.7 µM)
- MIC90 (Escherichia coli [29]): 16 µg/mL (≈ 43.7 µM)
- MIC90 (Klebsiella pneumoniae [30]): 16 µg/mL (≈ 43.7 µM)
- MIC90 (Staphylococcus aureus [31]): 0.125 µg/mL (≈ 0.342 µM)
- MBC (Staphylococcus aureus [32]): 2 µg/mL (≈ 5.47 µM)
- MIC90 (Staphylococcus aureus [32]): 0.25 µg/mL (≈ 0.683 µM)
- MIC90 (Staphylococcus aureus [33]): 0.5 µg/mL (≈ 1.37 µM)
- MIC90 (Pseudomonas aeruginosa [34]): 16 µg/mL (≈ 43.7 µM)
- MIC90 (Streptococcus pneumoniae [35]): 1 µg/mL (≈ 2.73 µM)
- MIC90 (Enterococcus faecium [36]): 0.5 µg/mL (≈ 1.37 µM)
- MIC90 (Staphylococcus aureus [37]): 0.25 µg/mL (≈ 0.683 µM)
- MIC90 (Staphylococcus aureus [2]): 0.12 µg/mL (≈ 0.328 µM)
- MIC90 (Staphylococcus aureus [3]): ≤ 0.06 µg/mL
- MIC90 (Staphylococcus aureus [4]): ≤ 0.06 µg/mL
- MIC90 (Staphylococcus aureus [5]): ≤ 0.06 µg/mL
- MIC90 (Staphylococcus aureus [6]): ≤ 0.06 µg/mL
- MIC90 (Staphylococcus aureus [7]): ≤ 0.06 µg/mL
- MIC90 (Staphylococcus aureus [8]): 0.12 µg/mL (≈ 0.328 µM)
- MIC90 [9]: ≤ 0.06 µg/mL
- MIC90 [10]: ≤ 0.06 µg/mL
- MIC90 [11]: ≤ 0.06 µg/mL
- MIC90 (Enterococcus faecalis): ≤ 0.06 µg/mL
- MIC90 (Enterococcus faecium [12]): ≤ 0.06 µg/mL
- MIC90 (Enterococcus faecium [13]): ≤ 0.06 µg/mL
- MIC90 (Streptococcus pneumoniae [14]): 16 µg/mL (≈ 43.7 µM)
- MIC90 (Streptococcus pneumoniae [15]): 1 µg/mL (≈ 2.73 µM)
- MIC90 (Streptococcus pneumoniae [16]): 1 µg/mL (≈ 2.73 µM)
- MIC90 (Streptococcus pneumoniae [17]): 2 µg/mL (≈ 5.47 µM)
- MIC90 (Streptococcus pneumoniae [18]): 16 µg/mL (≈ 43.7 µM)
- MIC90 (Streptococcus pneumoniae [19]): 1 µg/mL (≈ 2.73 µM)
- MIC90 (Streptococcus pneumoniae [20]): 2 µg/mL (≈ 5.47 µM)
- MIC90 (Streptococcus pyogenes): > 16 µg/mL
- MIC90 (Streptococcus agalactiae): 16 µg/mL (≈ 43.7 µM)
- MIC90 (Moraxella catarrhalis): ≤ 0.06 µg/mL
- MIC90 (Haemophilus influenzae [21]): 0.5 µg/mL (≈ 1.37 µM)
- MIC90 (Haemophilus influenzae [22]): 0.25 µg/mL (≈ 0.683 µM)
- MIC90 [23]: 1 µg/mL (≈ 2.73 µM)
- MIC90 (Escherichia coli [24]): 8 µg/mL (≈ 21.9 µM)
- MIC90 (Escherichia coli [25]): 8 µg/mL (≈ 21.9 µM)
- MIC90 (Klebsiella pneumoniae [26]): 16 µg/mL (≈ 43.7 µM)
- MIC90 (Klebsiella pneumoniae [27]): 8 µg/mL (≈ 21.9 µM)
- MIC90 (Serratia marcescens): 16 µg/mL (≈ 43.7 µM)
- Activity (HepG2): Active
- CC90 (NHDF): 16 µg/mL (≈ 43.7 µM)
